From paper PMC7668563 (International journal of molecular biology (Edmond, Okla.), 2020)
Where two headings read alike, the source gives them in different places.

How the values were obtained:
[1] = target: T1, apo-human transferrin (apo-hTf) (Homo sapiens, UniProt P02787); experiment: Fluorescence quenching of apo-hTf; format: binding; settings: for biomolecular quenching rate constant kq: kq=Ksv/τ0; for Stern-Volmer quenching constant Ksv / number of binding sites n: pH 7.4; for quenching association constant Ka: pH 7.4, modified Stern-Volmer
T1 sequence (P02787 20-698): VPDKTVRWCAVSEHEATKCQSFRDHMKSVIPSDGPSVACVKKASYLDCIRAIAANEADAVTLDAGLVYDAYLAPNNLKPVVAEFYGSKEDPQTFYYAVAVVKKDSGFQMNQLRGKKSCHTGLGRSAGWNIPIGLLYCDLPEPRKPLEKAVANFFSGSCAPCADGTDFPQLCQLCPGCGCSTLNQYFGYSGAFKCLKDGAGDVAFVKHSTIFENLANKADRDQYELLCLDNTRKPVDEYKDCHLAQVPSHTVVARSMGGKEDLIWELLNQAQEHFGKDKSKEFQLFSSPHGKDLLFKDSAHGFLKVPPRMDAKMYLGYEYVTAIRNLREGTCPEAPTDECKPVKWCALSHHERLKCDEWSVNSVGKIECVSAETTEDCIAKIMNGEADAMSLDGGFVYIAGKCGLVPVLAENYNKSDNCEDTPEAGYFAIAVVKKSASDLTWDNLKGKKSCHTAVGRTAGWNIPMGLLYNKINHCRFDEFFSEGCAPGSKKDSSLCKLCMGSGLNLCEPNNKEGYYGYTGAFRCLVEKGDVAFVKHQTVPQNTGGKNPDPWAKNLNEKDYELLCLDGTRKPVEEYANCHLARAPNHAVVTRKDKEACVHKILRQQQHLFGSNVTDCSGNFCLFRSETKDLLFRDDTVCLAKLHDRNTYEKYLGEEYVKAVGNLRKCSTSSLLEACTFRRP
Summary of the method: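 Intrinsic fluorescence of apo-hTf in Tris-HCl pH 7.4 was titrated with test compound (Tris-HCl/2% DMSO). Conditions: excitation 280 nm, emission 290–500 nm, slits 10/5 nm, 1.0 cm quartz cell, at 296, 303, 310 and 317 K, triplicate titrations. Intensities were corrected for inner filter effect using absorbances at excitation and emission wavelengths. Ksv came from Stern-Volmer plots of F0/F vs [Q]; kq = Ksv/τ0 (τ0 ~1.0×10−8); Ka and n came from the modified Stern-Volmer equation.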

[2] = system: human colorectal adenocarcinoma cell line, HT-29; settings: cited from earlier work
[3] = target: T1, apo-human transferrin (apo-hTf); experiment: Thermodynamic parameters of apo-hTf complex formation; format: binding; settings: for ∆H° / ∆S°: pH 7.4, from Ksv at 296-317 K
Summary of the method: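 Ksv values were obtained from apo-hTf fluorescence quenching at pH 7.4 at 296, 303, 310 and 317 K. ΔH°, ΔS° and ΔG° were derived from linear regression of ln(Ksv) vs 1/T (Van't Hoff equation).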

[4] = system: human breast adenocarcinoma cell line, MCF-7; settings: cited from earlier work
[5] = target: T1, apo-human transferrin (apo-hTf); experiment: Fluorescence resonance energy transfer; format: binding; settings: for Förster critical energy transfer distance R0 / binding distance r (donor-acceptor): k^2=2/3, n=1.336, ØD=0.118; for efficiency of energy transfer E: room temperature, 1.0×10^−5 mol L^−1 each
Summary of the method: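 Emission spectrum of 1.0×10−5 mol L−1 apo-hTf and absorption spectrum of 1.0×10−5 mol L−1 test compound were recorded in 20 mM Tris-HCl pH 7.4 at room temperature, 260–450 nm, and their spectral overlap determined. E was calculated from apo-hTf fluorescence without and with equimolar test compound. R0 and donor–acceptor distance r came from Förster equations.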

[6] = target: T1, apo-human transferrin (apo-hTf); experiment: Far-UV circular dichroism titration of apo-hTf, secondary structure content
Summary of the method: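 Apo-hTf (4.0×10−7 mol L−1) in 2 mM Tris-HCl pH 7.4 was titrated with a 1.0×10−3 mol L−1 stock of test compound in Tris-HCl/2% DMSO, to final 0–2.4×10−6 mol L−1. Far-UV CD was recorded from 190–250 nm under nitrogen in a 1.0 cm cell: six scans at 100 nm/min. Baseline was buffer ± DMSO at room temperature. α-Helix was derived from MRE at 208 nm; β-sheet and random coil by the CD-RRG method.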

[7] = target: T1, apo-human transferrin (apo-hTf); experiment: UV-Vis absorbance titration of apo-hTf; format: binding; settings: for Ka at 280 nm: absorbance at 280 nm; for Association constants, Ka, 280 nm: absorbance of apo-hTf at 280 nm

N.N.[Cl][Pt][Cl] [(NH3)2Pt(II)Cl2, cis-diamminedichloroplatinum (II), reference compound]
biomolecular quenching rate constant kq ([1]; 296 K): 1.35e+11 M⁻¹ s⁻¹
Stern-Volmer quenching constant Ksv ([1]; 296 K): 1350 M⁻¹
number of binding sites n ([1]; 296 K): 0.97
quenching association constant Ka ([1]; 296 K): 1100 M⁻¹
biomolecular quenching rate constant kq ([1]; 303 K): 1.1e+11 M⁻¹ s⁻¹
Stern-Volmer quenching constant Ksv ([1]; 303 K): 1100 M⁻¹
number of binding sites n ([1]; 303 K): 1.01
quenching association constant Ka ([1]; 303 K): 1200 M⁻¹
biomolecular quenching rate constant kq ([1]; 310 K): 9.8e+10 M⁻¹ s⁻¹
Stern-Volmer quenching constant Ksv ([1]; 310 K): 980 M⁻¹
number of binding sites n ([1]; 310 K): 1.04
quenching association constant Ka ([1]; 310 K): 1400 M⁻¹
biomolecular quenching rate constant kq ([1]; 317 K): 8.6e+10 M⁻¹ s⁻¹
Stern-Volmer quenching constant Ksv ([1]; 317 K): 860 M⁻¹
number of binding sites n ([1]; 317 K): 1.07
quenching association constant Ka ([1]; 317 K): 1600 M⁻¹
IC50 ([2]; read-out: IC50 (±SD), HT-29, ref 77): 66 µM
IC50 ([2]; read-out: IC50 (±SD), HT-29, ref 84): 23 µM
IC50 ([2]; read-out: IC50 (±SD), HT-29, ref 85): 76 µM
∆G° ([3]; 296 K): -4.226 kcal/mol
∆G° ([3]; 303 K): -4.233 kcal/mol
∆G° ([3]; 310 K): -4.242 kcal/mol
∆G° ([3]; 317 K): -4.252 kcal/mol
∆H° [3]: -3.86 kcal/mol
∆S° [3]: 5.17 J/mol K
IC50 ([4]; read-out: IC50 (±SD), MCF-7, ref 83): 2 µM
IC50 ([4]; read-out: IC50 (±SD), MCF-7, ref 84): 4.6 µM
Förster critical energy transfer distance R0 [5]: 7.4 nm
binding distance r (donor-acceptor) [5]: 10.35 nm
efficiency of energy transfer E [5]: 0.118
other secondary structure content of apo-hTf ([6]; compound concentration 0.4 (M)): 19.1%
random coil content of apo-hTf ([6]; compound concentration 0.4 (M)): 33.9%
α-helix content of apo-hTf ([6]; compound concentration 0.4 (M)): 28.9%
β-sheet content of apo-hTf ([6]; compound concentration 0.4 (M)): 18.1%
other secondary structure content of apo-hTf ([6]; compound concentration 0.8 (M)): 19.2%
random coil content of apo-hTf ([6]; compound concentration 0.8 (M)): 33.9%
α-helix content of apo-hTf ([6]; compound concentration 0.8 (M)): 28.7%
β-sheet content of apo-hTf ([6]; compound concentration 0.8 (M)): 18.2%
other secondary structure content of apo-hTf ([6]; compound concentration 1.2 (M)): 19.2%
random coil content of apo-hTf ([6]; compound concentration 1.2 (M)): 34%
α-helix content of apo-hTf ([6]; compound concentration 1.2 (M)): 28.5%
β-sheet content of apo-hTf ([6]; compound concentration 1.2 (M)): 18.3%
other secondary structure content of apo-hTf ([6]; compound concentration 1.6 (M)): 19.3%
random coil content of apo-hTf ([6]; compound concentration 1.6 (M)): 34%
α-helix content of apo-hTf ([6]; compound concentration 1.6 (M)): 28.3%
β-sheet content of apo-hTf ([6]; compound concentration 1.6 (M)): 18.4%
other secondary structure content of apo-hTf ([6]; compound concentration 2 (M)): 19.3%
random coil content of apo-hTf ([6]; compound concentration 2 (M)): 34.1%
α-helix content of apo-hTf ([6]; compound concentration 2 (M)): 28.1%
β-sheet content of apo-hTf ([6]; compound concentration 2 (M)): 18.5%
other secondary structure content of apo-hTf ([6]; compound concentration 2.4 (M)): 19.3%
random coil content of apo-hTf ([6]; compound concentration 2.4 (M)): 34.1%
α-helix content of apo-hTf ([6]; compound concentration 2.4 (M)): 28%
β-sheet content of apo-hTf ([6]; compound concentration 2.4 (M)): 18.6%
Ka at 280 nm [7]: 740 M⁻¹
Association constants, Ka, 280 nm ([7]; pH 7.4): 0.74 10^3 M^−1

[Cl-].[Cl-].[Mo+4].c1cc[cH-]c1.c1cc[cH-]c1 [Cp2MoCl2]
biomolecular quenching rate constant kq ([1]; 296 K): 1.51e+11 M⁻¹ s⁻¹
Stern-Volmer quenching constant Ksv ([1]; 296 K): 1510 M⁻¹
number of binding sites n ([1]; 296 K): 1.26
quenching association constant Ka ([1]; 296 K): 19300 M⁻¹
biomolecular quenching rate constant kq ([1]; 303 K): 1.59e+11 M⁻¹ s⁻¹
Stern-Volmer quenching constant Ksv ([1]; 303 K): 1590 M⁻¹
number of binding sites n ([1]; 303 K): 1.23
quenching association constant Ka ([1]; 303 K): 15800 M⁻¹
biomolecular quenching rate constant kq ([1]; 310 K): 1.81e+11 M⁻¹ s⁻¹
Stern-Volmer quenching constant Ksv ([1]; 310 K): 1810 M⁻¹
number of binding sites n ([1]; 310 K): 1.19
quenching association constant Ka ([1]; 310 K): 12100 M⁻¹
biomolecular quenching rate constant kq ([1]; 317 K): 2.05e+11 M⁻¹ s⁻¹
Stern-Volmer quenching constant Ksv ([1]; 317 K): 2050 M⁻¹
number of binding sites n ([1]; 317 K): 1.16
quenching association constant Ka ([1]; 317 K): 9500 M⁻¹
IC50 ([2]; read-out: IC50 (±SD), HT-29, ref 21): 2600 µM
∆G° ([3]; 296 K): -4.293 kcal/mol
∆G° ([3]; 303 K): -4.46 kcal/mol
∆G° ([3]; 310 K): -4.625 kcal/mol
∆G° ([3]; 317 K): -4.792 kcal/mol
∆H° [3]: 2.768 kcal/mol
∆S° [3]: 99.78 J/mol K
IC50 (±SD), MCF-7 [4]: proliferative activity
IC50 (±SD), MCF-7 ([4]; listed as Cp^2MoCl^2): Proliferative[21],[68]
Förster critical energy transfer distance R0 [5]: 3.38 nm
binding distance r (donor-acceptor) [5]: 4.44 nm
efficiency of energy transfer E [5]: 0.162
other secondary structure content of apo-hTf ([6]; compound concentration 0.4 (M)): 19.3%
random coil content of apo-hTf ([6]; compound concentration 0.4 (M)): 33.9%
α-helix content of apo-hTf ([6]; compound concentration 0.4 (M)): 28.7%
β-sheet content of apo-hTf ([6]; compound concentration 0.4 (M)): 18.1%
other secondary structure content of apo-hTf ([6]; compound concentration 0.8 (M)): 19.4%
random coil content of apo-hTf ([6]; compound concentration 0.8 (M)): 34%
α-helix content of apo-hTf ([6]; compound concentration 0.8 (M)): 28.3%
β-sheet content of apo-hTf ([6]; compound concentration 0.8 (M)): 18.3%
other secondary structure content of apo-hTf ([6]; compound concentration 1.2 (M)): 19.9%
random coil content of apo-hTf ([6]; compound concentration 1.2 (M)): 34.1%
α-helix content of apo-hTf ([6]; compound concentration 1.2 (M)): 27.6%
β-sheet content of apo-hTf ([6]; compound concentration 1.2 (M)): 18.4%
other secondary structure content of apo-hTf ([6]; compound concentration 1.6 (M)): 20%
random coil content of apo-hTf ([6]; compound concentration 1.6 (M)): 34.3%
α-helix content of apo-hTf ([6]; compound concentration 1.6 (M)): 27.1%
β-sheet content of apo-hTf ([6]; compound concentration 1.6 (M)): 18.6%
other secondary structure content of apo-hTf ([6]; compound concentration 2 (M)): 20.1%
random coil content of apo-hTf ([6]; compound concentration 2 (M)): 34.5%
α-helix content of apo-hTf ([6]; compound concentration 2 (M)): 26.5%
β-sheet content of apo-hTf ([6]; compound concentration 2 (M)): 18.9%
other secondary structure content of apo-hTf ([6]; compound concentration 2.4 (M)): 20.2%
random coil content of apo-hTf ([6]; compound concentration 2.4 (M)): 34.7%
α-helix content of apo-hTf ([6]; compound concentration 2.4 (M)): 25.8%
β-sheet content of apo-hTf ([6]; compound concentration 2.4 (M)): 19.3%
Ka at 280 nm [7]: 3060 M⁻¹
Ka at 361 nm ([7]; absorbance at 361 nm): 3090 M⁻¹
Association constants, Ka, 280 nm ([7]; pH 7.4): 3.06 10^3 M^−1
Association constants, Ka, 361 nm ([7]; absorbance of apo-hTf at 361 nm, pH 7.4): 3.09 10^3 M^−1
